Data on 20 compounds can be found in PMC4277207 (ChemMedChem, 2014).

Read-outs that look alike come from different tables or passages of the source.

Data set [1] deals with D2-like receptor (D2, D3, and D4). Put plainly: [3H]spiperone binding assay, rat striatal. Particulars: ratio of Ki values, rat brain preparation. The method in brief:
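The D2-like assay used [3H]spiperone at 0.2 nM on caudate-putamen membranes at 1.5 mg o.w.w./mL, in agonist-optimised Tris-HCl/KCl/MgCl2/CaCl2 buffer at pH 7.4. Nonspecific binding was set with 1 μM (+)-butaclamol, and KD was 0.4 nM. For two-site curves, the high-affinity Ki is reported. […] Values are means of 3–6 determinations.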

In data set [2] the test system is D1-like receptor (D1 and D5). Put plainly: [3H]SCH 23390 binding assay, rat striatal membranes. Particulars: ratio of Ki values, rat brain preparation.
The format of data set [3] is in vitro ADME.

For `CCCN(CCC1(O)CC(NS(=O)(=O)c2ccc(Cl)cc2)C1)[C@H]1CCc2nc(N)sc2C1` (stereo in doubt) [Compound 30, N-(cis-3-(2-(((S)-2-Amino-4,5,6,7-tetrahydrobenzo[d]thiazol-6-yl)(propyl)amino)-ethyl)-3-hydroxycyclobutyl)-4-chlorobenzenesulfonamide], in data set [1], the “Selectivity D2-like/D3” value is reported as 205. Besides, in data set [2], the “Selectivity D1-like/D3” value was 17,654.

Turning to `CCCN(CC[C@]1(O)C[C@@H](NS(=O)(=O)c2cccc(Cl)c2)C1)[C@H]1CCc2nc(N)sc2C1` (relative stereo) [Compound 29, N-(cis-3-(2-(((S)-2-Amino-4,5,6,7-tetrahydrobenzo[d]thiazol-6-yl)(propyl)amino)-ethyl)-3-hydroxycyclobutyl)-3-chlorobenzenesulfonamide], in data set [1], the “Selectivity D2-like/D3” value turned out to be 28. The “Selectivity D1-like/D3” value in data set [2] is reported as 27,200.

Consider `CCCN(CCC1(O)CC(NC(=O)c2ccccc2Cl)C1)[C@H]1CCc2nc(N)sc2C1` (stereo in doubt) [Compound 12, N-(cis-3-(2-(((S)-2-Amino-4,5,6,7-tetrahydrobenzo[d]thiazol-6-yl)(propyl)amino)-ethyl)-3-hydroxycyclobutyl)-2-chlorobenzamide], for which the “Selectivity D2-like/D3” value in data set [1] amounted to 117. The “Selectivity D1-like/D3” value in data set [2] is 80,161.

In the case of `CCCN(CCC1(O)CC(NC(=O)c2ccc3ccccc3c2)C1)[C@H]1CCc2nc(N)sc2C1` (stereo partly drawn) [Compound 3], the “Percentage remaining of compounds in human liver microsomes” value in data set [3] (0 h) was 100%; in data set [3] (5 min), 79.2%; in data set [3] (10 min), 49.9%; in data set [3] (0.25 h) it was 34.9%; in data set [3] (0.5 h), 11.7%; in data set [3] (1 h), 2.1%.

Take `CCCN(CCC1(O)CC(NS(=O)(=O)c2cccc(F)c2)C1)[C@H]1CCc2nc(N)sc2C1` (stereo in doubt) [Compound 32, N-(cis-3-(2-(((S)-2-Amino-4,5,6,7-tetrahydrobenzo[d]thiazol-6-yl)(propyl)amino)-ethyl)-3-hydroxycyclobutyl)-3-fluorobenzenesulfonamide]: the “Selectivity D2-like/D3” value in data set [1] is given as 91. In addition, the “Selectivity D1-like/D3” value in data set [2] is given as 97,500.

Regarding `CCCN(CCC1(O)CC(NS(=O)(=O)c2ccccc2)C1)[C@H]1CCc2nc(N)sc2C1` (stereo in doubt) [Compound 24, N-(cis-3-(2-(((S)-2-Amino-4,5,6,7-tetrahydrobenzo[d]thiazol-6-yl)(propyl)amino)-ethyl)-3-hydroxycyclobutyl)benzenesulfonamide], the “Selectivity D2-like/D3” value in data set [1] was 42. Besides, in data set [2], the “Selectivity D1-like/D3” value is 30,000.

Regarding `CCCN(CCC1(O)CC(NS(=O)(=O)c2ccc(OC)cc2)C1)[C@H]1CCc2nc(N)sc2C1` (stereo in doubt) [Compound 27, N-(cis-3-(2-(((S)-2-Amino-4,5,6,7-tetrahydrobenzo[d]thiazol-6-yl)(propyl)amino)-ethyl)-3-hydroxycyclobutyl)-4-methoxybenzenesulfonamide], in data set [1], the “Selectivity D2-like/D3” value amounted to 65. In addition, the “Selectivity D1-like/D3” value in data set [2] is listed as 1,631.

Regarding `CCCN(CCC1(O)CC(NC(=O)c2ccccc2)C1)[C@H]1CCc2nc(N)sc2C1` (stereo in doubt) [Compound 11, N-(cis-3-(2-(((S)-2-Amino-4,5,6,7-tetrahydrobenzo[d]thiazol-6-yl)(propyl)amino)-ethyl)-3-hydroxycyclobutyl)benzamide], in data set [1], the “Selectivity D2-like/D3” value amounted to 301. For the same compound, the “Selectivity D1-like/D3” value in data set [2] was 2,662.

On to `CCCN(CCC1(O)CC(NC(=O)c2ccccc2OC)C1)[C@H]1CCc2nc(N)sc2C1` (stereo in doubt) [Compound 19, N-(cis-3-(2-(((S)-2-Amino-4,5,6,7-tetrahydrobenzo[d]thiazol-6-yl)(propyl)amino)-ethyl)-3-hydroxycyclobutyl)-2-methoxybenzamide], for which the “Selectivity D2-like/D3” value in data set [1] is given as 160. Also, the “Selectivity D1-like/D3” value in data set [2] is 44,500.

For the compound `CCCN(CCC1(O)CC(NS(=O)(=O)c2ccccc2F)C1)[C@H]1CCc2nc(N)sc2C1` (stereo in doubt) [Compound 31, N-(cis-3-(2-(((S)-2-Amino-4,5,6,7-tetrahydrobenzo[d]thiazol-6-yl)(propyl)amino)-ethyl)-3-hydroxycyclobutyl)-2-fluorobenzenesulfonamide], in data set [1], the “Selectivity D2-like/D3” value is on record as 614. For the same compound, the “Selectivity D1-like/D3” value in data set [2] is 109,000.

For `CCCN(CCC1(O)CC(NC(=O)c2ccc(OC)cc2)C1)[C@H]1CCc2nc(N)sc2C1` (stereo in doubt) [Compound 20, N-(cis-3-(2-(((S)-2-Amino-4,5,6,7-tetrahydrobenzo[d]thiazol-6-yl)(propyl)amino)-ethyl)-3-hydroxycyclobutyl)-4-methoxybenzamide], in data set [1], the “Selectivity D2-like/D3” value was 3,779. For the same compound, in data set [3], the “t1/2 in human liver microsomes” value is over 1 h. Further, the “Percentage remaining of compounds in human liver microsomes” value in data set [3] (0 h) amounted to 100%; in data set [3] (5 min), 97.7%; in data set [3] (10 min), 94.1%; in data set [3] (0.25 h), 94.0%; in data set [3] (0.5 h) it was 85.5%; in data set [3] (1 h), 76.7%. Also, in data set [2], the “Selectivity D1-like/D3” value was 61,143.

In the case of `CCCN(CCC1(O)CC(NS(=O)(=O)c2ccc(F)c(F)c2)C1)[C@H]1CCc2nc(N)sc2C1` (stereo in doubt) [Compound 35, N-(cis-3-(2-(((S)-2-Amino-4,5,6,7-tetrahydrobenzo[d]thiazol-6-yl)(propyl)amino)-ethyl)-3-hydroxycyclobutyl)-3,4-difluorobenzenesulfonamide], in data set [1], the “Selectivity D2-like/D3” value is on record as 19. Besides, the “Selectivity D1-like/D3” value in data set [2] is 24,516.

Take `CCCN(CCC1(O)CC(NC(=O)c2ccc(-c3noc(C)n3)cc2)C1)[C@H]1CCc2nc(N)sc2C1` (stereo in doubt) [Compound 22, N-(cis-3-(2-(((S)-2-amino-4,5,6,7-tetrahydrobenzo[d]thiazol-6-yl)(propyl)amino)-ethyl)-3-hydroxycyclobutyl)-4-(5-methyl-1,2,4-oxadiazol-3-yl)benzamide]: the “Selectivity D2-like/D3” value in data set [1] was 15,208. The “Selectivity D1-like/D3” value in data set [2] was 20,000.

In the case of `CCCN(CCC1(O)CC(NS(=O)(=O)c2cccc(OC)c2)C1)[C@H]1CCc2nc(N)sc2C1` (stereo in doubt) [Compound 26, N-(cis-3-(2-(((S)-2-Amino-4,5,6,7-tetrahydrobenzo[d]thiazol-6-yl)(propyl)amino)-ethyl)-3-hydroxycyclobutyl)-3-methoxybenzenesulfonamide], the “Selectivity D2-like/D3” value in data set [1] is listed as 98. For the same compound, in data set [2], the “Selectivity D1-like/D3” value is 22,812.

Consider `CCCN(CC[C@]1(O)C[C@@H](NS(=O)(=O)c2ccccc2Cl)C1)[C@H]1CCc2nc(N)sc2C1` (relative stereo) [Compound 28, N-(cis-3-(2-(((S)-2-Amino-4,5,6,7-tetrahydrobenzo[d]thiazol-6-yl)(propyl)amino)-ethyl)-3-hydroxycyclobutyl)-2-chlorobenzenesulfonamide], for which the “Selectivity D2-like/D3” value in data set [1] is listed as 485. Further, the “Selectivity D1-like/D3” value in data set [2] was 160,847.

As for `CCCN(CCC1(O)CC(NC(=O)c2ccc(Cl)cc2)C1)[C@H]1CCc2nc(N)sc2C1` (stereo in doubt) [Compound 14, N-(cis-3-(2-(((S)-2-Amino-4,5,6,7-tetrahydrobenzo[d]thiazol-6-yl)(propyl)amino)-ethyl)-3-hydroxycyclobutyl)-4-chlorobenzamide], the “Selectivity D2-like/D3” value in data set [1] was 157. For the same compound, in data set [2], the “Selectivity D1-like/D3” value was 9,751.

Regarding `CCCN(CC[C@]1(O)C[C@@H](NC(=O)c2cccc(F)c2)C1)[C@H]1CCc2nc(N)sc2C1` (relative stereo) [Compound 16, N-(cis-3-(2-(((S)-2-Amino-4,5,6,7-tetrahydrobenzo[d]thiazol-6-yl)(propyl)amino)-ethyl)-3-hydroxycyclobutyl)-3-fluorobenzamide], the “Selectivity D2-like/D3” value in data set [1] is 138. The “Selectivity D1-like/D3” value in data set [2] is on record as 29,789.

`CCCN(CC[C@]1(O)C[C@H](NS(=O)(=O)c2ccccc2OC)C1)[C@H]1CCc2nc(N)sc2C1` (relative stereo) [Compound 25, N-(cis-3-(2-(((S)-2-Amino-4,5,6,7-tetrahydrobenzo[d]thiazol-6-yl)(propyl)amino)-ethyl)-3-hydroxycyclobutyl)-2-methoxybenzenesulfonamide]: the “Selectivity D2-like/D3” value in data set [1] was found to be 75. The “Selectivity D1-like/D3” value in data set [2] stood at 800.

Turning to `CCCN(CC[C@]1(O)C[C@H](NC(=O)c2cccc(Cl)c2)C1)[C@H]1CCc2nc(N)sc2C1` (relative stereo) [Compound 13, N-(cis-3-(2-(((S)-2-Amino-4,5,6,7-tetrahydrobenzo[d]thiazol-6-yl)(propyl)-amino)ethyl)-3-hydroxycyclobutyl)-3-chlorobenzamide], in data set [1], the “Selectivity D2-like/D3” value is reported as 175. The “Selectivity D1-like/D3” value in data set [2] was 49,482.

In the case of `CCCN(CCC1(O)CC(NC(=O)c2ccc(F)cc2)C1)[C@H]1CCc2nc(N)sc2C1` (stereo in doubt) [Compound 17, N-(cis-3-(2-(((S)-2-Amino-4,5,6,7-tetrahydrobenzo[d]thiazol-6-yl)(propyl)amino)-ethyl)-3-hydroxycyclobutyl)-4-fluorobenzamide], the “Selectivity D2-like/D3” value in data set [1] worked out at 412. Besides, the “Selectivity D1-like/D3” value in data set [2] is listed as 56,180.
